Results taken from PMC6203112 (International Journal of Chronic Obstructive Pulmonary …, 2018).

Key:
[1] = system: human bronchial epithelial cells; conditions: alone and in combination with low-dose corticosteroids; cited from earlier work
[2] = Study 2 Part 1: adverse events after single doses via MDDPI; format: in vivo, human
Method in brief: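 Study 2 Part 1 was a three-period single ascending dose design in healthy men and women, with four randomized treatment sequences. At each visit, test compound (2,400, 4,000, 4,800 µg) or placebo was inhaled via a reservoir multi-dose dry-powder inhaler, with the dose rising each visit. AEs and investigator-judged relation to study drug were recorded, reported as number (%) of the safety population.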

[3] = Study 2 Part 2: adverse events after multiple BID doses via MDDPI; format: in vivo, human; conditions: N=9
Method in brief: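 Study 2 Part 2 used three parallel escalating cohorts of healthy men and women. Subjects inhaled test compound at 1,200, 2,000 or 2,400 µg twice daily, or placebo, for 14 days via a reservoir multi-dose dry-powder inhaler, confined from day −2 to day 15. AEs were recorded with investigator-assessed relation to study medication, as number (%) of the safety population.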

[4] = Study 1 Part 1: single ascending dose PK via SDDPI; format: in vivo; conditions: human, plasma, inhaled
Method in brief: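 Blood was collected in lithium heparin, chilled on ice, and centrifuged at 2,000 ×g for 15 min at ~4°C. Plasma was stabilised with 1 M citric acid (100 µL per 1 mL plasma) and stored at ≤−65°C. After solid-phase extraction, samples were assayed by validated LC-MS/MS with heated electrospray and a deuterated internal standard (LLOQ 10 pg/mL). PK parameters were derived non-compartmentally.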

Which results are given for `CS(=O)(=O)Nc1ccc(C(=O)O[C@@H](Cc2c(Cl)c[n+]([O-])cc2Cl)c2ccc(OC(F)F)c(OCC3CC3)c2)cc1OCC1CC1` [CHF6001]?
cytokine levels after rhinovirus challenge [1]: reduced the levels of a range of cytokines in a concentration-dependent manner; AE considered related to study medication ([2]; single dose 2,400 µg, N=9): 1 (11.1) Number (%) of subjects; AE leading to death ([2]; single dose 2,400 µg, N=9): 0 Number (%) of subjects; AE leading to withdrawal ([2]; single dose 2,400 µg, N=9): 1 (11.1) Number (%) of subjects; At least one AE ([2]; single dose 2,400 µg, N=9): 3 (33.3) Number (%) of subjects; At least one SAE ([2]; single dose 2,400 µg, N=9): 0 Number (%) of subjects; Severe AE ([2]; single dose 2,400 µg, N=9): 1 (11.1) Number (%) of subjects; AE considered related to study medication ([2]; single dose 4,000 µg, N=8): 1 (12.5) Number (%) of subjects; AE leading to death ([2]; single dose 4,000 µg, N=8): 0 Number (%) of subjects; AE leading to withdrawal ([2]; single dose 4,000 µg, N=8): 0 Number (%) of subjects; At least one AE ([2]; single dose 4,000 µg, N=8): 1 (12.5) Number (%) of subjects; At least one SAE ([2]; single dose 4,000 µg, N=8): 0 Number (%) of subjects; Severe AE ([2]; single dose 4,000 µg, N=8): 0 Number (%) of subjects; AE considered related to study medication ([2]; single dose 4,800 µg, N=8): 0 Number (%) of subjects; AE leading to death ([2]; single dose 4,800 µg, N=8): 0 Number (%) of subjects; AE leading to withdrawal ([2]; single dose 4,800 µg, N=8): 0 Number (%) of subjects; At least one AE ([2]; single dose 4,800 µg, N=8): 1 (12.5) Number (%) of subjects; At least one SAE ([2]; single dose 4,800 µg, N=8): 0 Number (%) of subjects; Severe AE ([2]; single dose 4,800 µg, N=8): 0 Number (%) of subjects; AE considered related to study medication ([3]; 1,200 µg BID 14 days): 4 (44.4) Number (%) of subjects; AE leading to death ([3]; 1,200 µg BID 14 days): 0 Number (%) of subjects; AE leading to withdrawal ([3]; 1,200 µg BID 14 days): 0 Number (%) of subjects; At least one AE ([3]; 1,200 µg BID 14 days): 6 (66.7) Number (%) of subjects; At least one SAE ([3]; 1,200 µg BID 14 days): 0 Number (%) of subjects; Back pain (AE) ([3]; 1,200 µg BID 14 days): 0 Number (%) of subjects; Diarrhea (AE considered related to study medication) ([3]; 1,200 µg BID 14 days): 1 (11.1) Number (%) of subjects; Flatulence (AE considered related to study medication) ([3]; 1,200 µg BID 14 days): 1 (11.1) Number (%) of subjects; Headache (AE considered related to study medication) ([3]; 1,200 µg BID 14 days): 3 (33.3) Number (%) of subjects; Headache (AE) ([3]; 1,200 µg BID 14 days): 3 (33.3) Number (%) of subjects; Nausea (AE considered related to study medication) ([3]; 1,200 µg BID 14 days): 0 Number (%) of subjects; Parosmia (AE considered related to study medication) ([3]; 1,200 µg BID 14 days): 0 Number (%) of subjects; Severe AE ([3]; 1,200 µg BID 14 days): 0 Number (%) of subjects; AE leading to death ([3]; 2,000 µg BID 14 days): 0 Number (%) of subjects; AE leading to withdrawal ([3]; 2,000 µg BID 14 days): 0 Number (%) of subjects; At least one AE ([3]; 2,000 µg BID 14 days): 5 (55.6) Number (%) of subjects; At least one SAE ([3]; 2,000 µg BID 14 days): 0 Number (%) of subjects; Back pain (AE) ([3]; 2,000 µg BID 14 days): 3 (33.3) Number (%) of subjects; Diarrhea (AE considered related to study medication) ([3]; 2,000 µg BID 14 days): 0 Number (%) of subjects; Flatulence (AE considered related to study medication) ([3]; 2,000 µg BID 14 days): 0 Number (%) of subjects; Headache (AE considered related to study medication) ([3]; 2,000 µg BID 14 days): 2 (22.2) Number (%) of subjects; Headache (AE) ([3]; 2,000 µg BID 14 days): 2 (22.2) Number (%) of subjects; Nausea (AE considered related to study medication) ([3]; 2,000 µg BID 14 days): 0 Number (%) of subjects; Parosmia (AE considered related to study medication) ([3]; 2,000 µg BID 14 days): 0 Number (%) of subjects; Severe AE ([3]; 2,000 µg BID 14 days): 1 (11.1) Number (%) of subjects; AE considered related to study medication ([3]; 2,400 µg BID 14 days): 1 (11.1) Number (%) of subjects; AE leading to death ([3]; 2,400 µg BID 14 days): 0 Number (%) of subjects; AE leading to withdrawal ([3]; 2,400 µg BID 14 days): 1 (11.1) Number (%) of subjects; At least one AE ([3]; 2,400 µg BID 14 days): 7 (77.8) Number (%) of subjects; At least one SAE ([3]; 2,400 µg BID 14 days): 0 Number (%) of subjects; Back pain (AE) ([3]; 2,400 µg BID 14 days): 5 (55.6) Number (%) of subjects; Diarrhea (AE considered related to study medication) ([3]; 2,400 µg BID 14 days): 0 Number (%) of subjects; Flatulence (AE considered related to study medication) ([3]; 2,400 µg BID 14 days): 0 Number (%) of subjects; Headache (AE considered related to study medication) ([3]; 2,400 µg BID 14 days): 1 (11.1) Number (%) of subjects; Headache (AE) ([3]; 2,400 µg BID 14 days): 2 (22.2) Number (%) of subjects; Nausea (AE considered related to study medication) ([3]; 2,400 µg BID 14 days): 0 Number (%) of subjects; Parosmia (AE considered related to study medication) ([3]; 2,400 µg BID 14 days): 0 Number (%) of subjects; Severe AE ([3]; 2,400 µg BID 14 days): 0 Number (%) of subjects; half-life [4]: 1800 to 2700 min; AUC(0-t) ([4]; 20 ug): 0.0316 ng·h/mL; Cmax ([4]; 20 ug): 0.0189 ng/mL; half-life ([4]; 20 ug): 336 min; AUC(0-t) ([4]; 100 ug): 1.48 ng·h/mL; Cmax ([4]; 100 ug): 0.0638 ng/mL; half-life ([4]; 100 ug): 1690 min; AUC(0-t) ([4]; 200 ug): 2.78 ng·h/mL; Cmax ([4]; 200 ug): 0.14 ng/mL
